Data on 23 compounds can be found in ChEMBL document CHEMBL4000147, “Pyrrolo[2,3-b]pyridine derivatives as potent Bruton's tyrosine kinase inhibitors” (Bioorg Med Chem, 2015).

Data set [1] addresses T1, Tyrosine-protein kinase BTK (Homo sapiens, UniProt Q06187). As to the kind of experiment: Inhibition of recombinant human His-tagged full length BTK expressed in baculovirus using biotin labeled peptide substrate after 1 hr by HRTF kinase/TR-FRET assay. For orientation: In TR-FRET formats the signal depends on donor and acceptor labels being close together.
Data set [2] deals with T1, Tyrosine-protein kinase BTK. As to the kind of experiment: Inhibition of BTK in human Ramos cells assessed as inhibition of anti human IgM-induced calcium influx preincubated for 20 mins in dark followed by anti human IgM induction for 8 mins by FLIPR assay. It counts as cell-based.
Data set [3] can be described thus: Cmax in Sprague-Dawley rat at 4 mg/kg, po by LC/MS/MS analysis. Type of data set: ADME, organism-based. The arrangement: dose 4 mg/kg, route oral. Particulars: in vivo. In short, it runs like this: (§1)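 Three male SD rats (180–240 g) dosed orally, 4 mg/kg, dosing volume 5 mL/kg. Blood sampled at 2, 5, 15, 30 min and 1, 2, 4, 6, 8, 10, 24 h, centrifuged 4000 rpm 5 min at 4 °C. Plasma analysed after protein precipitation by LC/MS/MS in SRM mode with internal standard. Parameters from concentration–time data by noncompartmental analysis.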

Data set [4] can be described thus: Tmax in Sprague-Dawley rat at 4 mg/kg, po by LC/MS/MS analysis. Particulars: in vivo. It counts as ADME, organism-based. In short, it runs like this:
as §1

The nature of data set [5]: Clearance in Sprague-Dawley rat at 4 mg/kg, po by LC/MS/MS analysis. Particulars: in vivo. Type of data set: ADME, organism-based. In short, it runs like this: as §1
The nature of data set [6]: Half life in Sprague-Dawley rat at 4 mg/kg, po by LC/MS/MS analysis. Type of data set: ADME, organism-based. Particulars: in vivo. In short, it runs like this: as §1
A short description of data set [7]: AUClast in Sprague-Dawley rat at 4 mg/kg, po by LC/MS/MS analysis. It counts as ADME, organism-based. Set-up: dose 4 mg/kg, route oral, time 0 - last. Particulars: in vivo. In short, it runs like this:
as §1

T1 sequence (Q06187 whole entry): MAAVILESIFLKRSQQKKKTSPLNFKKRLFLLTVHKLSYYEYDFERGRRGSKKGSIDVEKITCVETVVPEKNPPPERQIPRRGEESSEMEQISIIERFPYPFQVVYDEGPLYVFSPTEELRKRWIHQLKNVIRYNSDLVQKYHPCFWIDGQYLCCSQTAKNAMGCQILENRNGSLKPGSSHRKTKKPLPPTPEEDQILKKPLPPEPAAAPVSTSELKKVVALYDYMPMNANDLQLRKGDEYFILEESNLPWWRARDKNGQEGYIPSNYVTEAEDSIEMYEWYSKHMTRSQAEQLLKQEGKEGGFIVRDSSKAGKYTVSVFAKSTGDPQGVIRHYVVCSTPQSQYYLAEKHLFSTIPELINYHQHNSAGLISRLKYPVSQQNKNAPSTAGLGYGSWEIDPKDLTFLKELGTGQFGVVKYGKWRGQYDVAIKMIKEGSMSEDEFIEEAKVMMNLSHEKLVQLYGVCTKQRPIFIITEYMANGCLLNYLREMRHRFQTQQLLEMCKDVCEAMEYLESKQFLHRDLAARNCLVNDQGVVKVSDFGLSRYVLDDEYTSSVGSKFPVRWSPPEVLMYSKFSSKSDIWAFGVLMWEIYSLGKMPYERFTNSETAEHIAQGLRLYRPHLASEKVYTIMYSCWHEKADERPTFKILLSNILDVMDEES

What is called IC50 is the concentration needed to halve the response being measured. For the compound `CN(C)C(=O)c1ccc(-c2cc3c(-c4cccc(-n5ccc6cc(C7CC7)cc(F)c6c5=O)c4CO)ccnc3[nH]2)cc1`, the IC50 in data set [1] came out at 12.1 nM; in data set [2], 94.2 nM.

Usually Cmax stands for the highest concentration seen after dosing. For orientation: Tmax means the time at which the peak concentration occurs. One may read the CL/F as clearance divided by bioavailability, as obtained after extravascular dosing. By half-life is commonly meant the time in which the quantity being followed falls by half. A high value points to slow decline. The term AUC(0-t) denotes the area under the concentration-time curve up to a stated or last time point. Regarding `CN1CCN(c2ccc(Nc3cc(-c4cccc(-n5ccc6cc(C7CC7)cc(F)c6c5=O)c4CO)cn(C)c3=O)nc2)CC1`, in data set [3], the Cmax turned out to be 134 ng/mL. Besides, the Tmax in data set [4] was 4 h. For the same compound, the CL/F in data set [5] was 53.3 mL/min/kg. In addition, the half-life in data set [6] is 4.4 h. For the same compound, in data set [7], the exposure AUC(0-t) stood at 1050 ng·h/mL.

Consider `CC(=O)c1ccc(-c2cc3c(-c4cccc(-n5ccc6cc(C7CC7)cc(F)c6c5=O)c4CO)ccnc3[nH]2)cc1`, for which the IC50 in data set [1] worked out at 21.3 nM; in data set [2], 32 nM.

Compound `CN(C)C(=O)N1CC=C(c2cc3c(-c4cccc(-n5ccc6cc(C7CC7)cc(F)c6c5=O)c4CO)ncnc3[nH]2)CC1` showed a maximum concentration (Cmax) in data set [3] of 422 ng/mL. Also, the time to peak (Tmax) in data set [4] amounted to 0.8 h. Further, the apparent clearance (CL/F) in data set [5] was 43.3 mL/min/kg. In data set [6], this compound had a half-life of 5.4 h. The compound further gave an AUC(0-t) in data set [7] of 1790 ng·h/mL.

For `Cc1cc2c(-c3cccc(-n4ccc5cc(C6CC6)cc(F)c5c4=O)c3CO)ccnc2[nH]1`, the half-inhibitory concentration (IC50) in data set [1] is 395 nM; in data set [2], 213 nM.

Take `Nc1cccc(-c2cc3c(-c4cccc(-n5ccc6cc(C7CC7)cc(F)c6c5=O)c4CO)ccnc3[nH]2)c1`: the half-maximal inhibitory concentration (IC50) in data set [1] came out at 110 nM; in data set [2] it was 2410 nM.

`O=c1c2c(F)cc(C3CC3)cc2ccn1-c1cccc(-c2ccnc3[nH]c(C4=CCNCC4)cc23)c1CO`: the IC50 in data set [1] worked out at 28.3 nM; in data set [2], 3 nM.

In the case of `O=C(C1CC1)N1CC=C(c2cc3c(-c4cccc(-n5ccc6cc(C7CC7)cc(F)c6c5=O)c4CO)ccnc3[nH]2)CC1`, the concentration for half-maximal inhibition (IC50) stood at 10.4 nM in data set [1] and 16 nM in data set [2].

Take `CN(C)C(=O)N1CC=C(c2cc3c(-c4cccc(-n5ccc6cc(C7CC7)cc(F)c6c5=O)c4CO)ccnc3[nH]2)CC1`: the IC50 in data set [1] is 6 nM; in data set [2], 14 nM. Moreover, the Cmax in data set [3] came to 739 ng/mL. For the same compound, in data set [4], the Tmax was 1.9 h. The CL/F in data set [5] was 20 mL/min/kg. Also, the half-life in data set [6] was 8.9 h. In addition, the AUC(0-t) in data set [7] came to 3420 ng·h/mL.

`CS(=O)(=O)N1CC=C(c2cc3c(-c4cccc(-n5ccc6cc(C7CC7)cc(F)c6c5=O)c4CO)ccnc3[nH]2)CC1`: the IC50 in data set [1] worked out at 7.1 nM; in data set [2], 410 nM.

Regarding `O=c1c2c(F)cc(C3CC3)cc2ccn1-c1cccc(-c2ccnc3[nH]c(-c4ccc(CN5CCOCC5)cc4)cc23)c1CO`, the IC50 in data set [1] stood at 18.1 nM; in data set [2] it was 69 nM.

As for `O=c1c2c(F)cc(C3CC3)cc2ccn1-c1cccc(-c2ccnc3[nH]c(C4=CCN(C5COC5)CC4)cc23)c1CO`, the IC50 in data set [1] was 31.4 nM; in data set [2], 3 nM.

As to `O=C(c1ccc(-c2cc3c(-c4cccc(-n5ccc6cc(C7CC7)cc(F)c6c5=O)c4CO)ccnc3[nH]2)cc1)N1CCCCC1`, the half-inhibitory concentration (IC50) in data set [1] was 38 nM; in data set [2], 52 nM.

For `COc1ccc(-c2cc3c(-c4cccc(-n5ccc6cc(C7CC7)cc(F)c6c5=O)c4CO)ccnc3[nH]2)cn1`, the half-inhibitory concentration (IC50) in data set [1] was 68.3 nM; in data set [2] it was 196 nM.

`CN(C)S(=O)(=O)N1CC=C(c2cc3c(-c4cccc(-n5ccc6cc(C7CC7)cc(F)c6c5=O)c4CO)ccnc3[nH]2)CC1`: the IC50 came out at 9.7 nM in data set [1] and 27 nM in data set [2].

In the case of `CN(C)C(=O)N1CC=C(c2cc3c(-c4cccc(-n5ccc6cc(C7CC7)cc(F)c6c5=O)c4CO)cccc3[nH]2)CC1`, the IC50 in data set [1] and in data set [2] was > 5000 nM each time.

In the case of `COc1ccc(-c2cc3c(-c4cccc(-n5ccc6cc(C7CC7)cc(F)c6c5=O)c4CO)ccnc3[nH]2)cc1`, the figures for the concentration for half-maximal inhibition (IC50) in data set [1] and in data set [2] were 27.3 nM and 56.3 nM, respectively.

Turning to `CC(=O)c1cc(-c2cc3c(-c4cccc(-n5ccc6cc(C7CC7)cc(F)c6c5=O)c4CO)ccnc3[nH]2)cs1`, the IC50 is 78.1 nM in data set [1] and 69 nM in data set [2].

`CN(C)C(=O)c1ccc(-c2nc3c(-c4cccc(-n5ccc6cc(C7CC7)cc(F)c6c5=O)c4CO)ccnc3[nH]2)cc1`: the IC50 in data set [1] was 33.3 nM; in data set [2], 92.7 nM.

With `CC(=O)N1CC=C(c2cc3c(-c4cccc(-n5ccc6cc(C7CC7)cc(F)c6c5=O)c4CO)ccnc3[nH]2)CC1`, the IC50 in data set [1] turned out to be 6.7 nM; in data set [2], 12 nM.

`Cn1ccc(-c2cc3c(-c4cccc(-n5ccc6cc(C7CC7)cc(F)c6c5=O)c4CO)ccnc3[nH]2)n1`: the IC50 was 20.6 nM in data set [1] and 9.5 nM in data set [2].

On to `O=c1c2c(F)cc(C3CC3)cc2ccn1-c1cccc(-c2ccnc3[nH]c(-c4ccc(O)cc4)cc23)c1CO`, for which the concentration for half-maximal inhibition (IC50) in data set [1] turned out to be 39.8 nM; in data set [2] it was 110 nM.

Consider `O=C(N1CC=C(c2cc3c(-c4cccc(-n5ccc6cc(C7CC7)cc(F)c6c5=O)c4CO)ccnc3[nH]2)CC1)N1CCOCC1`, for which the values for the IC50 in data set [1] and in data set [2] were 7.3 nM and 42 nM, respectively.
